Assay results published in ChEMBL document CHEMBL4811225 (J Med Chem, 2021).
Where a SMILES comes first, the peptide text is derived from it. Bridges are numbered along the chain shown (N, C = ends).

Legend:
[1] = molecular target: Nicotinic acetylcholine receptor alpha6/alpha3/beta4 (Rattus norvegicus, UniProt P04757+P12392+P43143); type: cell-based, Oocyte
[2] = molecular target: T1, Nicotinic acetylcholine receptor alpha6/alpha3/beta4 (Rattus norvegicus) (UniProt P04757+P12392+P43143); test: Inhibition of rat alpha6beta4 nAChR expressed in Xenopus laevis oocytes assessed as recovery of acethylcholine-evoked currents at 10 uM treated for 10 mins followed by compound washout by two-electrode voltage-clamp method relative to control; type: cell-based; design: scale not given: the % may be the effect or the level left; conditions: Oocyte
[3] = molecular target: Nicotinic acetylcholine receptor alpha-1/beta-1/delta/epsilon (Homo sapiens, UniProt P02708+P11230+Q04844+Q07001); test: Inhibition of human alpha1beta1deltaepsilon nAChR expressed in Xenopus laevis oocytes assessed as inhibition of acetylcholine-induced current response by two-electrode voltage-clamp method; type: cell-based, Oocyte
Nicotinic acetylcholine receptor alpha-1/beta-1/delta/epsilon, sequence (P02708 whole entry): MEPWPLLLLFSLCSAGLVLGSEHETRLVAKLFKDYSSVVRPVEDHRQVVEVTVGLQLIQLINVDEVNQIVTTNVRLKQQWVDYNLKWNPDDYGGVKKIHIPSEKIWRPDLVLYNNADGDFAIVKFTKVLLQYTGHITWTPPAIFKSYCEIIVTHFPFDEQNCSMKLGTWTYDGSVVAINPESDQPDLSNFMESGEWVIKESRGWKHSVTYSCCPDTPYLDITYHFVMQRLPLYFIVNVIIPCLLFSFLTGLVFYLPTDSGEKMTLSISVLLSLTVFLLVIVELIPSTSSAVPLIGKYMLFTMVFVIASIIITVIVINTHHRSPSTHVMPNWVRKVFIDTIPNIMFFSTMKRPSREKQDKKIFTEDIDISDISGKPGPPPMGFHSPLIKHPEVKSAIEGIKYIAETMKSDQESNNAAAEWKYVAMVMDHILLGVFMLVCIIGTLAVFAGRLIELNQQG
Nicotinic acetylcholine receptor alpha-1/beta-1/delta/epsilon, sequence (P11230 whole entry): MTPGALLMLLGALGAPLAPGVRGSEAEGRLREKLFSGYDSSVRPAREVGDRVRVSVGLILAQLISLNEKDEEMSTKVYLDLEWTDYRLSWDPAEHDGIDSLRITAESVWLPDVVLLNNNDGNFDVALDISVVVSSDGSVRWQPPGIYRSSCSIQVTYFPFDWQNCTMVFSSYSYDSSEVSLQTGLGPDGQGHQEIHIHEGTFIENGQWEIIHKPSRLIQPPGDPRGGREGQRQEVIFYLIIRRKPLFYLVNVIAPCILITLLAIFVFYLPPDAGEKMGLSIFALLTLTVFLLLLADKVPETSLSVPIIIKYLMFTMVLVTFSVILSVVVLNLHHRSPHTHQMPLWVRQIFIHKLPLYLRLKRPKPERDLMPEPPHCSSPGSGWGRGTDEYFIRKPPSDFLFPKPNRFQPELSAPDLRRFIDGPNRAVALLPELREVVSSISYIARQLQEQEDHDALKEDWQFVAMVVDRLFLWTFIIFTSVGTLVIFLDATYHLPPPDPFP
Nicotinic acetylcholine receptor alpha-1/beta-1/delta/epsilon, sequence (Q07001 whole entry): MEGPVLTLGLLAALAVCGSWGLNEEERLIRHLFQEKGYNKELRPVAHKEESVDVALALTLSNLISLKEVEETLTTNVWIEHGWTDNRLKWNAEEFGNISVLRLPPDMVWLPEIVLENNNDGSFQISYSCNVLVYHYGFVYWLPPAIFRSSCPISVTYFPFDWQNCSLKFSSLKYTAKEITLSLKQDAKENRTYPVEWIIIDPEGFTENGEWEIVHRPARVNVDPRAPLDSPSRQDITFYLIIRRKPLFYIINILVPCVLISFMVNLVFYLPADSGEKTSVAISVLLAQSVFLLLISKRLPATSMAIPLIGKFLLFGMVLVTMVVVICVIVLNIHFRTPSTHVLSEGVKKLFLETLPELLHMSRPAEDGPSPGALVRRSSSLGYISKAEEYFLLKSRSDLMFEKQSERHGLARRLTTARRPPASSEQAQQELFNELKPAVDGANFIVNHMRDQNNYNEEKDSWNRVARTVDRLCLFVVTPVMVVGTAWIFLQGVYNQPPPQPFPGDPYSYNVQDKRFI
Nicotinic acetylcholine receptor alpha-1/beta-1/delta/epsilon, sequence (Q04844 whole entry): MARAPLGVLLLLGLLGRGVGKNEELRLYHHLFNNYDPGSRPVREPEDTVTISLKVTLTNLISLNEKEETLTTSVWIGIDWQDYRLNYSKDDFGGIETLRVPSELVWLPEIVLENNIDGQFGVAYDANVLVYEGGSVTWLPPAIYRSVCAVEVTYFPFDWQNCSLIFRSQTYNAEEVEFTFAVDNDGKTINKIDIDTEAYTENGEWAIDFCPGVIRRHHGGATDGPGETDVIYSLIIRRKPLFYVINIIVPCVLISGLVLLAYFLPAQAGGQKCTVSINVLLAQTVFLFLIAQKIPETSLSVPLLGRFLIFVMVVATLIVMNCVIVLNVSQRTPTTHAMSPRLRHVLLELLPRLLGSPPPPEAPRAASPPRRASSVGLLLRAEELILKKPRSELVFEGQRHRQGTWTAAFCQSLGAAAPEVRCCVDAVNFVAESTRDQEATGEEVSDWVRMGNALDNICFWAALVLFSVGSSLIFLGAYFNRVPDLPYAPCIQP
In short: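 Stage IV–V X. laevis oocytes nucleus-injected with equal ratios of human α1, β1, δ, ε cDNAs; TEVC 1–5 days after injection. ACh 100 μM, 1 s every 60 s.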

[4] = molecular target: Neuronal acetylcholine receptor; alpha2/beta2 (Homo sapiens, UniProt P17787+Q15822); test: Inhibition of human alpha2beta2 nAChR expressed in Xenopus laevis oocytes assessed as inhibition of acetylcholine-induced current response by two-electrode voltage-clamp method; type: cell-based, Oocyte
In short: (§1)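 Two-electrode voltage clamp of stage IV–V oocytes 1–5 days after equal-ratio cRNA injection; ACh 100 μM (β2-containing subtypes, α9α10), 1 s every 60 s in frog saline. Peptide perfused up to 1 μM, responses normalized to mean of three control responses; above 1 μM, 5 min static bath. IC50 with 95% CI; n = oocytes.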

[5] = molecular target: Neuronal acetylcholine receptor; alpha3/beta2 (Rattus norvegicus, UniProt P04757+P12390); type: cell-based, Oocyte
[6] = molecular target: Neuronal acetylcholine receptor; alpha3/beta4 (Rattus norvegicus, UniProt P04757+P12392); type: cell-based, Oocyte
[7] = molecular target: Neuronal acetylcholine receptor; alpha4/beta2 (Homo sapiens, UniProt P17787+P43681); test: Inhibition of human alpha4beta2 nAChR expressed in Xenopus laevis oocytes assessed as inhibition of acetylcholine-induced current response by two-electrode voltage-clamp method; type: cell-based, Oocyte
In short: as §1

[8] = molecular target: Neuronal acetylcholine receptor; alpha4/beta2 (Rattus norvegicus, UniProt P09483+P12390); type: cell-based, Oocyte
[9] = molecular target: Nicotinic acetylcholine receptor alpha6/alpha3/beta2/beta3 (Rattus norvegicus, UniProt P04757+P12390+P12391+P43143); type: cell-based, Oocyte
[10] = molecular target: Neuronal acetylcholine receptor; alpha9/alpha10 (Homo sapiens, UniProt Q9GZZ6+Q9UGM1); test: Inhibition of human alpha9alpha10 nAChR expressed in Xenopus laevis oocytes assessed as inhibition of acetylcholine-induced current response by two-electrode voltage-clamp method; type: cell-based, Oocyte
Neuronal acetylcholine receptor; alpha9/alpha10, sequence (Q9UGM1 whole entry): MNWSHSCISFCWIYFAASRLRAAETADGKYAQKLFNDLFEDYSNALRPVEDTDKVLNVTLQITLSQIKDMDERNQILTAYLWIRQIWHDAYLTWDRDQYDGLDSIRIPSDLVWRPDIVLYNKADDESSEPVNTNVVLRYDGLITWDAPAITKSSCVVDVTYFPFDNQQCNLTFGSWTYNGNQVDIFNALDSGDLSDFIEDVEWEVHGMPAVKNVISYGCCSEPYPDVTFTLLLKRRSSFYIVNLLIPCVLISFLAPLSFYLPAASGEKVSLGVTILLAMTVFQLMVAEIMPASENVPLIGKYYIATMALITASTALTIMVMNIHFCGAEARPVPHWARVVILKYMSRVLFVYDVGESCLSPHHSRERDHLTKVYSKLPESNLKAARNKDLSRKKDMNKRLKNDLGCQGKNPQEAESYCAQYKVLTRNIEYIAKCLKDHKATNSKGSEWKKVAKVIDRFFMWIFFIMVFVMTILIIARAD
Neuronal acetylcholine receptor; alpha9/alpha10, sequence (Q9GZZ6 whole entry): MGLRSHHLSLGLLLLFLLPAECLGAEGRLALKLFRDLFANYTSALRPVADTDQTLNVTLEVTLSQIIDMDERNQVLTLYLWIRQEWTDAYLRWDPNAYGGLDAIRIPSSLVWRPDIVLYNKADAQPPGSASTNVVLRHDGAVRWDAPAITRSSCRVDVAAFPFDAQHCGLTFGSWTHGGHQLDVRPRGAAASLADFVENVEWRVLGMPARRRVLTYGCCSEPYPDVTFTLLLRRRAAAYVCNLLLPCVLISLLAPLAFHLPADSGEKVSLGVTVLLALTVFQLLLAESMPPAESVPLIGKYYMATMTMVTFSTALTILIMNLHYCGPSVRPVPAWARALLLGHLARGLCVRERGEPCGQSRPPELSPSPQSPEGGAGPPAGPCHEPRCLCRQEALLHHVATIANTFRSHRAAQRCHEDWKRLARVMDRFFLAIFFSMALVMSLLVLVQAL
In short: as §1

[11] = molecular target: Nicotinic acetylcholine receptor alpha9/alpha10 (Rattus norvegicus, UniProt P43144+Q9JLB5); test: Inhibition of rat alpha9alpha10 nAChR expressed in Xenopus laevis oocytes assessed as inhibition of acetylcholine-induced current response by two-electrode voltage-clamp method; type: cell-based, Oocyte
Nicotinic acetylcholine receptor alpha9/alpha10, sequence (P43144 whole entry): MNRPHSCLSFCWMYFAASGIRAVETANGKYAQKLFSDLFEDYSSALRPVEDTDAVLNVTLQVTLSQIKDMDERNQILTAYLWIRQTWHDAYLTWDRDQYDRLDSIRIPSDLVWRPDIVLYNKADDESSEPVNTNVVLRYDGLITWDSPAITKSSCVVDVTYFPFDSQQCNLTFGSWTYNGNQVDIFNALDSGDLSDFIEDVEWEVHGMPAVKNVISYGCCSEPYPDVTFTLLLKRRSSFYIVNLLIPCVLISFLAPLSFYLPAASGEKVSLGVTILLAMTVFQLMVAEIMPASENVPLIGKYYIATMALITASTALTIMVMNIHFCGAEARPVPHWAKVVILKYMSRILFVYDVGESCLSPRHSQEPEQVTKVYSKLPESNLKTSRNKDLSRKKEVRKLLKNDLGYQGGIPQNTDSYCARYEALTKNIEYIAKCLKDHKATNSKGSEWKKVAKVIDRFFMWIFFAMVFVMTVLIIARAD
Nicotinic acetylcholine receptor alpha9/alpha10, sequence (Q9JLB5 whole entry): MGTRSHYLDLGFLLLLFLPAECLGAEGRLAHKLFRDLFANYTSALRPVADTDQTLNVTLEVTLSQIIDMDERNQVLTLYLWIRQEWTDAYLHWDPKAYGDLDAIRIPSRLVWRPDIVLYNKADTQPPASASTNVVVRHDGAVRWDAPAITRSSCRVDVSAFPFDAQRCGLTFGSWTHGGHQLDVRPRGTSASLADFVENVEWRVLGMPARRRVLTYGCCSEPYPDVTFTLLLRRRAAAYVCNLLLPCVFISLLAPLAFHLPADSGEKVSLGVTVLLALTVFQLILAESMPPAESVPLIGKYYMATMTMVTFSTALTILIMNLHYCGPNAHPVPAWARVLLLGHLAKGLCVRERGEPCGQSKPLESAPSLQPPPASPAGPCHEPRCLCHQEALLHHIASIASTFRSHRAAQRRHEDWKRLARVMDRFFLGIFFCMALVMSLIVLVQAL
In short: as §1

Homo sapiens [12] = species: Homo sapiens; test: Selectivity ratio of IC50 for human alpha1beta1deltaepsilon nAChR to IC50 for human alpha6/alpha3beta4 nAChR
In short: (§2)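 Ratio of each subtype's IC50, from TEVC inhibition of ACh-evoked currents in X. laevis oocytes, to the IC50 at the same species' α6/α3β4 nAChR; IC50 values with 95% CI, n = number of oocytes.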

Homo sapiens [13] = species: Homo sapiens; test: Selectivity ratio of IC50 for human alpha2beta2 nAChR to IC50 for human alpha6/alpha3beta4 nAChR
In short: as §2

Rattus norvegicus [14] = species: Rattus norvegicus; test: Selectivity ratio of IC50 for rat alpha2beta2 nAChR to IC50 for rat alpha6/alpha3beta4 nAChR
In short: as §2

Homo sapiens [15] = species: Homo sapiens; test: Selectivity ratio of IC50 for human alpha2beta4 nAChR to IC50 for human alpha6/alpha3beta4 nAChR
In short: as §2

Rattus norvegicus [16] = species: Rattus norvegicus; test: Selectivity ratio of IC50 for rat alpha2beta4 nAChR to IC50 for rat alpha6/alpha3beta4 nAChR
In short: as §2

Homo sapiens [17] = species: Homo sapiens; test: Selectivity ratio of IC50 for human alpha3beta4 nAChR to IC50 for human alpha6/alpha3beta4 nAChR
In short: as §2

Homo sapiens [18] = species: Homo sapiens; test: Selectivity ratio of IC50 for human alpha4beta2 nAChR to IC50 for human alpha6/alpha3beta4 nAChR
In short: as §2

Rattus norvegicus [19] = species: Rattus norvegicus; test: Selectivity ratio of IC50 for rat alpha7 nAChR to IC50 for rat alpha6/alpha3beta4 nAChR
In short: as §2

Rattus norvegicus [20] = species: Rattus norvegicus; test: Selectivity ratio of IC50 for rat alpha9alpha10 nAChR to IC50 for rat alpha6/alpha3beta4 nAChR
In short: as §2

[21] = molecular target: Neuronal acetylcholine receptor; alpha2/beta2 (Rattus norvegicus) (UniProt P12389+P12390); test: Inhibition of rat alpha2beta2 nAChR expressed in Xenopus laevis oocytes assessed as inhibition of acetylcholine-induced current response at 10 uM by two-electrode voltage-clamp method relative to control; type: cell-based; conditions: Oocyte
In short: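 Oocytes (stage IV–V) injected with equal-ratio cRNAs of cloned subunits; TEVC 1–5 days post-injection. ACh 100 μM for β2-containing and α9α10 subtypes, 1 s pulses every 60 s. Peptide 10 μM in 5 min static bath; response normalized to ACh response after 5 min control-saline bath; mean ± SD, n = 4.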

[22] = molecular target: Neuronal acetylcholine receptor; alpha2/beta4 (Rattus norvegicus) (UniProt P12389+P12392); test: Inhibition of rat alpha2beta4 nAChR expressed in Xenopus laevis oocytes assessed as inhibition of acetylcholine-induced current response at 10 uM by two-electrode voltage-clamp method relative to control; type: cell-based; conditions: Oocyte
In short: (§3)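 Stage IV–V X. laevis oocytes expressing equal-ratio cRNAs of α2β4, α3β4, α4β4 or α7 subunits; TEVC 1–5 days after injection. ACh 300 μM, 1 s at 60 s intervals. 10 μM peptide as 5 min static bath, normalized to ACh response after 5 min bath of control saline; mean ± SD, n = 4.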

[23] = molecular target: Neuronal acetylcholine receptor; alpha4/beta4 (Rattus norvegicus) (UniProt P09483+P12392); test: Inhibition of rat alpha4beta4 nAChR expressed in Xenopus laevis oocytes assessed as inhibition of acetylcholine-induced current response at 10 uM by two-electrode voltage-clamp method relative to control; type: cell-based; conditions: Oocyte
In short: as §3

[24] = molecular target: Neuronal acetylcholine receptor subunit alpha-7 (Rattus norvegicus) (UniProt Q05941); test: Inhibition of rat alpha7 nAChR expressed in Xenopus laevis oocytes assessed as inhibition of acetylcholine-induced current response at 10 uM by two-electrode voltage-clamp method relative to control; type: cell-based; conditions: Oocyte
Neuronal acetylcholine receptor subunit alpha-7 (Rattus norvegicus), sequence (Q05941 whole entry): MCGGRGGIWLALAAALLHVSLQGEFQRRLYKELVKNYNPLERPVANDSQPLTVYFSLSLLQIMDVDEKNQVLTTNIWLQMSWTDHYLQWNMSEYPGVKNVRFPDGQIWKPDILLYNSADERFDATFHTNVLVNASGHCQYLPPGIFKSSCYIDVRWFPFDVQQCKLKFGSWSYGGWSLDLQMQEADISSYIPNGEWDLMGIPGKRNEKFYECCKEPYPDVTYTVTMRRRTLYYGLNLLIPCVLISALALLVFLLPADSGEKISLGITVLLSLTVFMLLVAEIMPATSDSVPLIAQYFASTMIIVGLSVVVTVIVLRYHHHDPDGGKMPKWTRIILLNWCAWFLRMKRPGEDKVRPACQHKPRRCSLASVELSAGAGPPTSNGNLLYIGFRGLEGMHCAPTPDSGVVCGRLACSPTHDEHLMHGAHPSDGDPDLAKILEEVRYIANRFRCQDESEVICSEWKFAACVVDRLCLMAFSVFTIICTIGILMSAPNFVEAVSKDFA
In short: as §3

[25] = molecular target: Nicotinic acetylcholine receptor alpha6/alpha3/beta4 (Homo sapiens, UniProt P30926+P32297+Q15825); conditions: Oocyte
[26] = molecular target: T1, Nicotinic acetylcholine receptor alpha6/alpha3/beta4 (Rattus norvegicus); conditions: Oocyte

Compound: CC[C@H](C)[C@@H]1NC(=O)[C@H](CCC(=O)O)NC(=O)[C@@H]2CCCN2C(=O)[C@H](Cc2cnc[nH]2)NC(=O)[C@H](CC(N)=O)NC(=O)[C@H](C(C)C)NC(=O)[C@H](CC(N)=O)NC(=O)[C@@H]2CSSC[C@H](NC(=O)CN)C(=O)N[C@@H](CSSC[C@@H](C(N)=O)NC1=O)C(=O)N[C@@H](CO)C(=O)N[C@@H](Cc1cnc[nH]1)C(=O)N1CCC[C@H]1C(=O)N[C@@H](C(C)C)C(=O)N2 (H-GCCSHPVCNVNHPEIC-NH2; disulfide 2-8, 3-16)
- IC50 [1]: 0.00048 µM
- Activity [2]: 6%
- IC50 [3]: > 10 µM
- IC50 [4]: > 10 µM
- IC50 [5]: > 10 µM
- IC50 [6]: 0.23 µM
- IC50 [7]: > 10 µM
- IC50 [8]: > 10 µM
- IC50 [9]: 0.111 µM
- IC50 [10]: > 10 µM
- IC50 [11]: > 10 µM
- Ratio IC50 (Homo sapiens [12]): > 50000
- Ratio IC50 (Homo sapiens [13]): > 50000
- Ratio IC50 (Rattus norvegicus [14]): > 20000
- Ratio IC50 (Homo sapiens [15]): > 50000
- Ratio IC50 (Rattus norvegicus [16]): > 20000
- Ratio IC50 (Homo sapiens [17]): 895
- Ratio IC50 (Homo sapiens [18]): > 10000
- Ratio IC50 (Rattus norvegicus [19]): > 20000
- Ratio IC50 (Rattus norvegicus [20]): > 20000
- inhibition [21]: 98%
- inhibition [22]: 85%
- inhibition [23]: 81%
- inhibition [24]: 82%
- deltalogIC50 [25]: -1.5
- deltalogIC50 [26]: -2.4
